# TCR CD3 inh: inhibitors of human TCR-CD3 interaction; TAMRA-labeled TCR probe fluorescence, biochemical; 0.37% of 360,000 active; inhibition, % at 9.4 µM; in the data active means inhibition above about 19%;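 further: recombinant mutant TCR 2C K166C tagged with TAMRA read by polarization; 0% = receptor in buffer alone and 100% = receptor with positive control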
# ATG4B inhibitor: inhibitors of human ATG4B cysteine protease. inhibition, % at 8.33 µM. Q9Y4P1. ATG4B cleavage of LC3-PLA2, NBD-HPC fluorescence, 1 h. 0.51% of 340,000 active; in the data active means inhibition above about 40%
# PRMT1 inh: inhibitors of human PRMT1; Q99873; recombinant PRMT1, activity-based probe fluorescence polarization; inhibition, % at 2.79 µM; 1.3% of 370,000 active;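 active means inhibition above about 21% made by adding two undisclosed values, limit read from the data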
# ABHD4 inh: ABHD4 (mouse) inhibition, primary FP screen | purified mABHD4, FP-Rh probe fluorescence polarization | 0.54% of 370,000 active | Q8VD66 | inhibition, % at 8.92 µM;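 active means inhibition exceeding the mean over every tested compound plus 3 SD, cut at about 30% in these data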;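 further: 0% = plate median of compound wells and 100% = S159A mutant with DMSO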
#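 Material: mouse ABHD4 enzyme, wild type; Benchmarks: S159A mutant high control, sample median low control; Buffer or medium: HEPES pH 7.0, NaCl, Pluronic buffer; Signal: fluorescence polarization; Read-out: percent inhibition of probe binding, normalized to plate controls; Timing: pre-incubation 45 min, probe exposure 60 min, at 25 °C; Dosing: 8.92 µM, single dose.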
# SIAE primary: inhibitors of human sialic acid acetylesterase SIAE; Q9HAT2; SIAE FP-Rh probe binding, fluorescence polarization; inhibition, % at 9.66 µM; 0.69% of 370,000 active;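 active means inhibition above a cutoff: mean of compounds within the control limits plus 3 SD of those, cut at about 17% in these data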;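 further: 0% = plate median of compound wells and 100% = probe without SIAE protein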
# HTRA1 inhibitor: HTRA1 (human) protease inhibition | recombinant HTRA1, FP-rhodamine activity-based probe, fluorescence polarization | Q92743 | 0.5% of 340,000 active | AID 504803 | inhibition, % at 5.96 µM; in the data active means inhibition above about 36%;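 further: 0% = enzyme with DMSO and 100% = wells lacking enzyme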
# Target sequence (Q92743 whole entry, looked up): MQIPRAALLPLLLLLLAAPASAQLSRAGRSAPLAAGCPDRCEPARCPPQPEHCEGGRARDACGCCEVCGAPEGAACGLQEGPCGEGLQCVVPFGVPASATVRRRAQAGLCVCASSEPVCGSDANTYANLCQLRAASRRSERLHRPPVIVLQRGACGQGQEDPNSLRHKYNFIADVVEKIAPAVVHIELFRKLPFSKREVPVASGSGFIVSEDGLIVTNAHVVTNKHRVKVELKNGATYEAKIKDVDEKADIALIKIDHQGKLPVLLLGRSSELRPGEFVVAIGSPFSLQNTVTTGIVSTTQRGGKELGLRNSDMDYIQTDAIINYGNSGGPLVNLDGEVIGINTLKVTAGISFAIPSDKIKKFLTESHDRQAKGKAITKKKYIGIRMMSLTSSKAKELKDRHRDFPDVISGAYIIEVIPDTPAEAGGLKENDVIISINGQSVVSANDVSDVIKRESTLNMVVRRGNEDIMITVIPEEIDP
# HTRA1 conf: HTRA1 (human) inhibition, confirmation | 66% of 1,600 active | inhibition, % at 5.96 µM | recombinant HTRA1, FP-rhodamine activity-based probe, fluorescence polarization | shares compounds with HTRA1 inhibitor | AID 540248;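 active means mean inhibition over three repeats above a set limit taken from the earlier primary screen, cut at about 37% in these data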;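 further: 0% = HTRA1 with DMSO and 100% = wells lacking HTRA1; inhibitors block probe binding so polarization drops and inhibition rises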
# An asterisk follows results filed as active; / = not tested or not shown. Sampled rows, rich in hits. Any-hit rate of the full collection: about 2.9%.
SMILES,TCR CD3 inh,ATG4B inhibitor,PRMT1 inh,ABHD4 inh,SIAE primary,HTRA1 inhibitor,HTRA1 conf
Cc1ccc(-c2cc(C(=O)NN=Cc3ccc(F)cc3)[nH]n2)cc1C,/,/,5,-24,-4,/,/
CC(C)(C)OC(=O)N[C@@H](Cc1ccccc1)c1nnc(SCC(=O)O)o1,-3,-10,-1,-2,6,0,/
Cc1nn(-c2ccccc2)c(N2CCCC2)c1/C=N/NC(=S)Nc1ccc(F)cc1,-5,-5,0,20,11,-10,/
O=C(COC(=O)c1ccc([N+](=O)[O-])s1)Nc1ncc(C(F)(F)F)cc1Cl,8,17,9,3,-1,38*,63*
COC(=O)N/N=C/c1cn(CCOc2cccc(OC)c2)c2ccccc12,-1,17,-1,3,0,6,/
O=C(C=C(O)c1ccc(Cl)cc1)C(=O)NNC(=O)C(O)(c1ccccc1)c1ccccc1,7,14,1,-8,-12,41*,36*
COCCCNC(=O)C[C@@H]1C(=O)N2CCCC3=C2[C@@]1(C(=O)OC)CCCC3,/,/,2,-2,4,/,/
Cc1ccccc1/C=N/Nc1nc2ccccc2[nH]1,-5,-2,3,16,1,2,/
NS(=O)(=O)c1ccc(N=Nc2ccc(O)c3ncccc23)cc1,-8,-1,7,13,5,52*,37*
CCN(CC)c1ccc(N)cc1,/,0,/,/,/,44*,66*
CC(C)n1cnc2c(NCc3ccccc3)cc(N[C@H](C)CO)cc21,/,-22,/,/,/,45*,33
Cc1[nH][nH]c(=O)c1C(c1ccc(-c2ccc(Cl)c(Cl)c2)o1)c1c(C)[nH][nH]c1=O,1,17,13,17,21*,40*,37*
CCNc1cc(O)ccc1C,/,2,/,/,/,71*,41*
O=c1cc(-c2ccc(O)cc2)oc2c(-c3c(O)cc(O)c4c(=O)cc(-c5ccc(O)cc5)oc34)c(O)cc(O)c12,12,15,0,-15,-24,53*,50*
CCOC(=O)c1c2c(n(-c3ccc(OC)cc3)c1C)C(=O)C(=O)c1ccccc1-2,/,37,/,/,/,47*,45*
CC(=O)NC(c1cccc([N+](=O)[O-])c1)c1ccc2cccnc2c1O (centres undefined),-7,5,0,14,13,37*,63*
O=C(NNc1ccc(C(F)(F)F)cc1[N+](=O)[O-])c1ccc(NS(=O)(=O)c2ccc(F)cc2)cc1,5,2,12,12,13,38*,36
CCc1ccccc1N(CC(=O)N1CCCCC1)S(=O)(=O)c1ccccc1,5,-4,0,-3,7,-10,/
CCN(c1ccccc1)S(=O)(=O)c1ccc(Cl)c(C(=O)NCCc2ccc(OC)cc2)c1,-6,-12,2,4,3,1,/
Oc1ccc(CN2CCCc3ccccc32)c2cccnc12,/,5,/,/,/,39*,35
C=CCN1C(c2cccc(C(F)(F)F)c2)=CS/C1=C(\C#N)c1nnc(N2CCOCC2)n1-c1ccccc1,4,/,5,-4,-1,-3,/
CN(Cc1ccccc1)C(=O)OCc1cn(Cc2ccc(F)cc2)nn1,/,/,-2,2,-2,/,/
CC1(C)C=Cc2c(c3c(c4c(=O)c(-c5ccc(O)cc5)coc24)OC(C)(C)CC3)O1,7,-18,2,0,-3,36*,20
O=C(COCc1ccccc1)N1CC[C@H]2[C@H](CCCN2Cc2ccccc2)C1,/,/,-2,-6,10,/,/
Cc1ccc(S(=O)(=O)Nc2cc(C)cc(CCNC=O)c2C)cc1,-3,-1,2,-4,3,-6,/
SMILES,TCR CD3 inh,ATG4B inhibitor,PRMT1 inh,ABHD4 inh,SIAE primary,HTRA1 inhibitor,HTRA1 conf
COC(=O)[C@]12C[C@H](CC(=O)NCCCN3CCCC3=O)C(=O)N(CCC3=CCCCC3)C1=C[C@H](C(C)C)O[C@@H]2C1CC1,/,/,4,-2,1,/,/
Oc1c(N=Nc2ccccc2)sc2ccccc12,-10,-1,7,-15,-5,-8,/
CS(=O)(=O)C1=NSC2=NC(=O)/C(=C\c3ccc(OS(=O)(=O)c4ccccc4)cc3)C(=N)N21,6,16,-2,-5,-11,-5,/
CN(Cc1ccccc1)C(=O)OCc1cn(Cc2cc(F)ccc2F)nn1,/,/,1,-1,-3,/,/
Cc1c(F)cccc1NC(=O)c1ccc2c(c1)CCN2S(C)(=O)=O,2,5,-2,4,1,2,/
CC[n+]1c(/C=C2\C=C(C)CC(C)C2)sc2ccccc21 (centres undefined),/,15,/,/,/,3,/
Oc1c(C(c2ccc(Cl)cc2)N2CCCC2)cc(Cl)c2cccnc12 (centres undefined),3,7,-5,10,9,41*,60*
Oc1ccc(N=Nc2c(O)ccc3ccccc23)cc1,-10,4,4,19,13,63*,43*
Oc1ccc(Br)cc1CNc1cccc2cccnc12,-5,9,-2,21,13,45*,8
CCN(CC)C(=O)c1ccc(-c2nnc(Nc3ccc(O)cc3)c3ccccc23)cc1,-11,0,1,-5,4,41*,25
COc1ccc2c(c1)NC(=O)[C@@]2(CCN1C(=O)c2ccccc2C1=O)c1[nH]c2ccccc2c1CCN1C(=O)c2ccccc2C1=O,/,/,5,-21,-16,/,/
Oc1c(CNc2ccccc2)cc(COCc2ccccc2)c2cccnc12,-4,-2,-3,8,19*,49*,15
CC(=O)N(c1ccccc1C)C1CCCC1,0,-3,0,4,-7,3,/
CCN(CC)c1ccc(/C=C2\C(=O)N(c3nnc(C)c(=O)[nH]3)N=C2C)cc1,16,-5,3,5,-13,62*,79*
CCCc1ccc(O)c(N=Cc2cc(Br)cc(OCC)c2O)c1,-5,34,5,18,-2,41*,55*
COc1ccc(S[C@]2(C(=O)N3CCN(C(C)=O)CC3)CC(=O)N(C(=O)Nc3ccc(C)c(Cl)c3)[C@@H]2c2ccc(OC)cc2)cc1,/,/,3,-23,-6,/,/
Cc1cccc2sc(NNC(=O)c3ccc(S(=O)(=O)N4CCc5ccccc5C4)cc3)nc12,5,-3,-5,5,13,45*,33
CC1(OC(=O)C2CCCC2)C(=O)C=C2C=C(c3ccsc3)N(c3ccccc3)C=C2C1=O (centres undefined),-3,14,7,20,6,39*,32
CC1(C)CC2(CC(C)(C(=O)CSc3nc4ccccc4s3)OC2=O)C(=O)O1 (centres undefined),-3,1,9,-13,-2,-3,/
C[C@H](NC(=O)OCc1ccccc1)P(=O)(O)O,/,/,-2,7,4,/,/
CN1c2ccccc2N(C)C1(C)c1cccc2ccccc12,5,-7,19,10,6,47*,-2
O=S(=O)(c1sccc1Br)n1c(CN2CCOCC2)nc2ccccc21,/,/,1,7,1,/,/
COc1cc(C2Nc3cccc4cccc(c34)N2)cc(OC)c1O,-1,-54,4,-2,47*,39*,35
Clc1ccc(-c2nnc(Sc3nc4ccccc4o3)c3ccccc23)cc1,4,-20,-4,-4,-1,137*,-5
c1ccc(CNc2ccc(N3CCOCC3)cc2)cc1,1,-5,8,26,14,52*,17
